Measurements reported in PubChem BioAssay.
Records with an inconclusive call do not appear.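 Rule for the calls, unless noted: active = viability increase at or above a cutoff of the median across tested compounds plus 3 SD (cut at about 8.5% in these data, passing the limit was not always enough); inconclusive = some gains above the cutoff, reason not given; inactive = the rest.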

How the values were obtained:
[1] = S. cerevisiae growth inhibition in permissive medium (OD615), pilot counter-assay for S. cerevisiae lifespan shortening project, permissive growth control (AID 705;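 active = growth inhibition above 25% in both replicates, a cutoff set 3 SD above the mean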); settings: OD615, 24 h, at 10 µM, active compounds read high
Outline: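 assay system = Saccharomyces cerevisiae strain carrying genetically modified DeaD replicative-lifespan system | technique = absorbance (optical density) at 615 nm | buffer or medium = permissive raffinose/galactose medium | timing = cells pre-grown 4 h, then 24 h compound exposure, 30 °C humidified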

[2] = S. cerevisiae growth inhibition in restrictive medium, OD615, pilot screen, restrictive growth control, yeast lifespan reduction project (AID 706;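 active = growth inhibition above a set limit, 3 SD over mean compound inhibition, in both replicates, cut at about 43% in these data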;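 note: modified DeaD lifespan yeast strain shifted to restrictive glucose medium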); settings: OD615, 48 h, at 10 µM, active compounds read high
Outline: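 System: modified S. cerevisiae. Buffer or medium: CSMM-D glucose medium. Incubation: 4 h pre-growth plus 48 h compound exposure, 30 °C. Detection: absorbance (optical density) measured at 615 nm.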

[3] = doxorubicin toxicity protection in MRP-1 cells – H69AR cells, CellTiter-Glo, duplicate, MRP-1 activator project, pilot screen (AID 807); settings: H69AR viability with doxorubicin, CellTiter-Glo luminescence; at 10 µM; active compounds read high;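 note: compound pretreatment 18-22 h then 72 h combined with doxorubicin; 0% = doxorubicin alone and 100% = vehicle without doxorubicin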
[4] = viability of HCT116 without oncogenic beta-catenin – human colon tumor cells, pilot screen (AID 823;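 active = cell viability at or below a set limit in both duplicate runs, the limit being the all-compound median minus 4 SD, cut at about 23% in these data, passing the limit was not always enough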;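 note: 0% = wells killed by 20 µM Hyamine and 100% = untreated DMSO cell wells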); settings: HCT116 beta-catenin knockout viability, CellTiter-Glo, 60 h; at 10 µM; active compounds read low
[5] = viability of PTEN-null HCT116 cells – cell-based, HCT116 clonal line, CellTiter-Glo, pilot screen (AID 824;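 active = viability at or below 27.92% in each of two runs, the all-compound median minus 4 SD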;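 note: 0% = 20 µM Hyamine control and 100% = vehicle cell control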); settings: HCT116 PTEN-deleted viability, 60 h, at 10 µM, active compounds read low
[6] = RAM pathway blockade in budding yeast – dse1pr::URA3 reporter, 5-FOA selection, pilot screen (AID 869;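 active = inhibition over a set limit, the all-compound mean plus 3 SD, in both replicate runs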;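 note: 0% = DMSO wells with no growth and 100% = 10 µM 1-NA-PP1 with full growth; RAM network block rescues cells from 5-FOA so hits raise OD615 growth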); settings: S. cerevisiae dse1pr::URA3 5-FOA growth, OD615, 2 d; at 10 µM; active compounds read high; strain carries analog-sensitive mutant Cbk1 kinase
[7] = RAM signaling pathway blockade in yeast – S. cerevisiae, Pdr1DBD-CYC8 efflux-inhibited sensitized strain, primary screen (AID 1298;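 active = RAM network inhibition above 8.4% in each of two replicates, 3 SD over the compound average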;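 note: 0% = DMSO untreated cells without growth and 100% = 10 µM 1-NA-PP1 full growth; higher means more yeast growth rescued from 5-FOA killing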); settings: S. cerevisiae cbk1-as DSE1-URA3 strain, 5-FOA growth OD615, 2 d; at 50 µM; active compounds read high

Cn1c(C(=O)NC2CCCCC2)cc2c(=O)n(C)c3ccccc3c21
inactive: growth inhibition [1] -10.6% | growth inhibition [2] -6.48% | viability increase [3] -1.7% | viability [4] 88% | viability [5] 73.8% | inhibition [6] 1.46% | RAM network inhibition [7] 4.6%

CC1CCN(c2nc(-c3ccncc3)nc3ccccc23)CC1
inactive: growth inhibition [1] 6.84% | growth inhibition [2] -2.73% | viability increase [3] -5.28% | viability [4] 40.4% | viability [5] 58.7% | inhibition [6] 0.745% | RAM network inhibition [7] 5.56%

O=C(O)Cn1ncc2c1-c1ccoc1CC2
inactive: growth inhibition [1] -0.31% | growth inhibition [2] 2.4% | viability increase [3] -0.14% | viability [4] 106% | viability [5] 96.6% | inhibition [6] 2.17% | RAM network inhibition [7] 0.47%

CCn1cc(C(=O)N2CC(C)CC(C)C2)c(=O)c2cc(S(=O)(=O)N(C)C)ccc21 (configuration not stated)
inactive: growth inhibition [1] 4.35% | growth inhibition [2] 6.52% | viability increase [3] -0.18% | viability [4] 103% | viability [5] 101% | inhibition [6] -0.3% | RAM network inhibition [7] 2.78%

O=C(Nc1ccc2c(c1)OCO2)c1cc(C2CC2)on1
inactive: growth inhibition [1] -12.5% | growth inhibition [2] -18% | viability increase [3] -3.41% | viability [4] 84.9% | viability [5] 88.8% | inhibition [6] 1% | RAM network inhibition [7] 3.09%

COc1ccccc1N1CCN(C(=O)CCCC2=NS(=O)(=O)c3ccccc3N2)CC1
inactive: growth inhibition [1] 0.08% | growth inhibition [2] -12.7% | viability increase [3] -4.95% | viability [4] 97.3% | viability [5] 92.4% | inhibition [6] 1.4% | RAM network inhibition [7] -0.58%

O=C(O)c1n[nH]c2ccccc12
inactive: growth inhibition [1] -1.77% | growth inhibition [2] -21.2% | viability increase [3] -2.36% | viability [4] 99.2% | viability [5] 95.6% | inhibition [6] 0.89% | RAM network inhibition [7] 0.16%

CC1=C(C#N)C(c2cccnc2)C2=C(CC(C)(C)CC2=O)N1 (configuration not stated)
inactive: growth inhibition [1] 1.49% | growth inhibition [2] -0.735% | viability increase [3] -2.91% | viability [4] 94.2% | viability [5] 99.6% | inhibition [6] 1.09% | RAM network inhibition [7] 3.92%

O=C(Cn1nc(-c2ccccc2)ccc1=O)N1CCOCC1
inactive: growth inhibition [1] 4.29% | growth inhibition [2] 8.44% | viability increase [3] -0.71% | viability [4] 96% | viability [5] 108% | inhibition [6] -0.155% | RAM network inhibition [7] 0.21%

CN(Cc1ccccc1)c1nc2c(c(=O)n(C)c(=O)n2C)n1CCSc1ncccn1
inactive: growth inhibition [1] -11.7% | growth inhibition [2] -3.17% | viability increase [3] -2.71% | viability [4] 93.8% | viability [5] 87.1% | inhibition [6] 1.42% | RAM network inhibition [7] 3.63%

O=CN1CCN(C(C(=O)NC2CCCC2)c2ccc(Cl)cc2)CC1 (configuration not stated)
inactive: growth inhibition [1] -7.98% | growth inhibition [2] 4.62% | viability increase [3] -1.14% | viability [4] 86.2% | viability [5] 88.5% | inhibition [6] 0.795% | RAM network inhibition [7] 2.38%

CCC(=O)Nc1nc2ccccc2n1CCN1CCOCC1
inactive: growth inhibition [1] -9.48% | growth inhibition [2] -0.375% | viability increase [3] -2.15% | viability [4] 98.6% | viability [5] 99.3% | inhibition [6] -0.285% | RAM network inhibition [7] 5.41%

COc1ccc(OC)c(N(CC(=O)NC2CC2)S(=O)(=O)c2ccc(C)cc2)c1
inactive: growth inhibition [1] -13.6% | growth inhibition [2] -20.4% | viability increase [3] -0.94% | viability [4] 96.1% | viability [5] 93.2% | inhibition [6] 0.73% | RAM network inhibition [7] 3.7%

COc1cccc(N2CCN(C(=O)C3CCCN(S(=O)(=O)c4cnc[nH]4)C3)CC2)c1 (configuration not stated)
inactive: growth inhibition [1] 11.1% | growth inhibition [2] 8.66% | viability increase [3] 0.99% | viability [4] 97% | viability [5] 93% | inhibition [6] -0.27% | RAM network inhibition [7] -0.88%

O=C1c2ccccc2C(=O)N1CCCCN(C(=O)c1ccco1)c1ccc(Cl)cc1
inactive: growth inhibition [1] -1.78% | growth inhibition [2] -17.5% | viability increase [3] -2.82% | viability [4] 102% | viability [5] 91.1% | inhibition [6] 2.79% | RAM network inhibition [7] 5.33%

CCN1CCN(c2cc(C)c3cc(NC(=O)c4ccncc4)ccc3n2)CC1
inactive: growth inhibition [1] -8.8% | growth inhibition [2] 1.77% | viability increase [3] -4.96% | viability [4] 82.6% | viability [5] 79.5% | inhibition [6] 1.46% | RAM network inhibition [7] 1.77%

O=C(NCc1ccco1)c1nnc(Cc2ccc(F)cc2)o1
inactive: growth inhibition [1] -18.4% | growth inhibition [2] -12.9% | viability increase [3] -0.65% | viability [4] 105% | viability [5] 89.5% | inhibition [6] 1.21% | RAM network inhibition [7] 4.79%

CCN(CC)S(=O)(=O)c1ccc(C(=O)Nc2nnc(C(C)C)s2)cc1
inactive: growth inhibition [1] -12.7% | growth inhibition [2] -1.79% | viability increase [3] 0.3% | viability [4] 104% | viability [5] 95% | inhibition [6] 1.25% | RAM network inhibition [7] 4.27%

O=C(NCCN1CCOCC1)c1ccc(CS(=O)(=O)c2c(Cl)cccc2Cl)o1
inactive: growth inhibition [1] -0.145% | growth inhibition [2] 5.92% | viability increase [3] -0.81% | viability [4] 110% | viability [5] 105% | inhibition [6] 0.74% | RAM network inhibition [7] 0.87%

COC(=O)c1ccc(Nc2cc(C)nc3nc(C)nn23)cc1
inactive: growth inhibition [1] -10.5% | growth inhibition [2] -4.57% | viability increase [3] -2.65% | viability [4] 97.3% | viability [5] 94.6% | inhibition [6] 1.67% | RAM network inhibition [7] 0.77%

CCC(=O)N/C(=N/c1nc(C)cc(C)n1)Nc1cccc(OC)c1
inactive: growth inhibition [1] -5.62% | growth inhibition [2] -19.7% | viability increase [3] -4.53% | viability [4] 41.1% | viability [5] 36.4% | inhibition [6] 2.23% | RAM network inhibition [7] 3.66%

CCSc1nnc(NC(=O)CSc2nc3c(c(=O)n2-c2ccccc2)SCC3)s1
inactive: growth inhibition [1] -6.26% | growth inhibition [2] -2.77% | viability increase [3] -1.11% | viability [4] 100% | viability [5] 103% | inhibition [6] 2.82% | RAM network inhibition [7] 4.35%

C=CCN(C(=O)CN1CCOCC1)c1nc(C)c(-c2ccccc2)s1
inactive: growth inhibition [1] -16.4% | growth inhibition [2] -12.9% | viability increase [3] -3.35% | viability [4] 91.9% | viability [5] 87.4% | inhibition [6] -0.245% | RAM network inhibition [7] 0.88%

CCCN(CCC)C(=O)COc1cc(=O)n(CC)c2ccccc12
inactive: growth inhibition [1] -17.4% | growth inhibition [2] -2.75% | viability increase [3] -1.75% | viability [4] 99.8% | viability [5] 89.3% | inhibition [6] 0.52% | RAM network inhibition [7] 0.9%

Cc1c(N2C(=O)CSC23C(=O)Nc2ccccc23)c(=O)n(-c2ccccc2)n1C (configuration not stated)
inactive: growth inhibition [1] -10.1% | growth inhibition [2] -11.7% | viability increase [3] -3.38% | viability [4] 90.4% | viability [5] 91.8% | inhibition [6] 3.84% | RAM network inhibition [7] 3.91%

CCOC(=O)Cn1nc(C)c(-c2ccccc2)c1N
inactive: growth inhibition [1] -23.1% | growth inhibition [2] -5.69% | viability increase [3] -1.41% | viability [4] 97.4% | viability [5] 95.2% | inhibition [6] 1.26% | RAM network inhibition [7] 2.61%

CCOC(=O)COc1ccc2cc(C(=O)OCC)c(=O)oc2c1
inactive: growth inhibition [1] -4.38% | growth inhibition [2] -13.8% | viability increase [3] -0.91% | viability [4] 103% | viability [5] 96.2% | inhibition [6] 1.7% | RAM network inhibition [7] 2%

O=C(Nc1ccccc1F)C1CCCN(S(=O)(=O)c2cccc3cccnc23)C1 (configuration not stated)
inactive: growth inhibition [1] -3.46% | growth inhibition [2] -7.69% | viability increase [3] -1.63% | viability [4] 92.3% | viability [5] 88.8% | inhibition [6] 1.49% | RAM network inhibition [7] 2.96%

O=C(NCc1ccccn1)Nc1cccc(Cl)c1
inactive: growth inhibition [1] -14.7% | growth inhibition [2] -9.4% | viability increase [3] -2.22% | viability [4] 97.7% | viability [5] 94.5% | inhibition [6] 0.095% | RAM network inhibition [7] 2.46%

O=C(CC(c1ccccc1)c1ccccc1O)NCCN1CCOCC1 (configuration not stated)
inactive: growth inhibition [1] 0.155% | growth inhibition [2] -2.5% | viability increase [3] -2.74% | viability [4] 102% | viability [5] 95.6% | inhibition [6] 3.25% | RAM network inhibition [7] 2.36%

O=C(Cn1c(=O)oc2cc(S(=O)(=O)N3CCc4ccccc43)ccc21)N1CCCCC1
inactive: growth inhibition [1] -2.98% | growth inhibition [2] -7.46% | viability increase [3] -2.88% | viability [4] 98.1% | viability [5] 80.5% | inhibition [6] -0.125% | RAM network inhibition [7] 2.79%

CN(C)c1nc(N)nc(-c2ccco2)n1
inactive: growth inhibition [1] 3.19% | growth inhibition [2] 14.2% | viability increase [3] 0.01% | viability [4] 93.7% | viability [5] 103% | inhibition [6] 0.535% | RAM network inhibition [7] 0.21%

C=CCSc1nnc(CSc2nc3sc4c(c3c(=O)[nH]2)CCCC4)n1-c1ccccc1
inactive: growth inhibition [1] 9.19% | growth inhibition [2] 37.7% | viability increase [3] 0.54% | viability [4] 93.2% | viability [5] 91.2% | inhibition [6] 1.42% | RAM network inhibition [7] 11%

COc1ccc(C2N(c3cc(Cl)ccc3OC)C(=O)C3CCCN32)cc1OC (configuration not stated)
inactive: growth inhibition [1] -8.95% | growth inhibition [2] -8.17% | viability increase [3] -1.86% | viability [4] 106% | viability [5] 95.9% | inhibition [6] 1.02% | RAM network inhibition [7] 7.33%

CCNc1nc(C)nc2c1oc1ccccc12
inactive: growth inhibition [1] -8.28% | growth inhibition [2] -30.6% | viability increase [3] 0.92% | viability [4] 101% | viability [5] 89.5% | inhibition [6] 1.81% | RAM network inhibition [7] 3.64%

COc1cccc(C2CC(c3cccc(OC)c3)n3nc(N)nc3N2)c1 (configuration not stated)
inactive: growth inhibition [1] -4.01% | growth inhibition [2] 3.82% | viability increase [3] -2.05% | viability [4] 95.2% | viability [5] 92.6% | inhibition [6] 0.07% | RAM network inhibition [7] 2.5%
